Test results taken from ChEMBL document CHEMBL4706642, “Discovery of a Potent Dual Inhibitor of Acetylcholinesterase and Butyrylcholinesterase with Antioxidant Activity that Alleviates Alzheimer-like Pathology in Old APP/PS1 Mice” (J Med Chem, 2021).
pIC50, pKi: −log10 of the molar value. Activity calls are given as the source filed them. The calls are words filed in the database; no cut-off is given here.

Legend:
[1] = Drug distribution in wild type C57BL6 mouse brain at 2 mg/kg, ip thrice a week for 2 weeks observed after 4 hrs post last dose by HPLC/MS/MS analysis; format: ADME, organism-based; settings: in vivo, 336 h
Mus musculus [2] = assay: Cognitive enhancing effect in 6 months young APP/PS1 double mutant-transgenic mouse model assessed as increase in preference index for object at 2 mg/kg, ip administered thrice a week for 4 weeks by novel object localization test; format: functional, organism-based
Outline: (§1)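 Male APP/PS1 mice received 2 mg/kg i.p. in saline (or vehicle), three times per week for 4 weeks. Preference index = time exploring the relocated or novel object divided by total time exploring both objects. Mean ± SEM, n = 7 per group; one-way ANOVA with Bonferroni post hoc.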

[3] = Selectivity index, ratio of IC50 for human serum BChE using butyrylthiocholineiodide as substrate to IC50 for recombinant human AChE using acetylthiocholine iodide as substrate
Outline: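 Ellman spectrophotometric assay in 0.1 M phosphate buffer, pH 8.0, with 340 μM DTNB. Enzyme was 0.02 U/mL human recombinant AChE or human serum BChE. […] Then 550 μM ATCh or BTCh was added, and A412 was followed for 210 s. Non-enzymatic hydrolysis was corrected. IC50 came from a % inhibition vs log[I] regression. Selectivity = IC50 hBChE/IC50 hAChE. Mean ± SEM of ≥2 experiments, each in duplicate/triplicate.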

[4] = molecular target: Beta-secretase 1 (Homo sapiens) (UniProt P56817); assay: Inhibition of recombinant human BACE-1 at 1 uM using methoxycoumarin-Ser-Glu-Val-Asn-Leu-Asp-Ala-Glu-Phe-Lys-dinitrophenyl as substrate preincubated for 1 hr followed by substrate addition and measured after 15 mins by fluorescence based assay relative to control; settings: time 75.0 min
Mus musculus [5] = assay: Cognitive enhancing effect in 11 months old APP/PS1 double mutant-transgenic mouse model assessed as effect on number of times animal crossing central area in transparent cage at 2 mg/kg, ip administered thrice a week for 4 weeks by LOF test; format: functional, organism-based
Outline: (§2)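 Open-field locomotor test in male APP/PS1 mice after 2 mg/kg i.p. in saline (or vehicle), three times per week for 4 weeks. Read-outs were time spent moving and number of crossings of the central area of a transparent cage. Mean ± SEM, n = 7 per group; one-way ANOVA with Bonferroni post hoc.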

[6] = Drug distribution in wild type C57BL6 mouse kidney at 2 mg/kg, ip thrice a week for 2 weeks observed after 4 hrs post last dose by HPLC/MS/MS analysis; format: ADME, organism-based; settings: in vivo, 336 h
[7] = Drug concentration in wild type C57BL6 mouse plasma at 2 mg/kg, ip thrice a week for 2 weeks observed after 4 hrs post last dose by HPLC/MS/MS analysis; settings: plasma
Mus musculus [8] = assay: Antialzheimer activity in 11 months old APP/PS1 double mutant-transgenic mouse model assessed as ratio of amyloid beta42 to amyloid beta40 levels in hippocampus at 2 mg/kg, ip administered thrice a week for 4 weeks by ELISA (reference value: 7.99 +/- 0.60); format: functional
Mus musculus [9] = assay: Antialzheimer activity in 6 months young APP/PS1 double mutant-transgenic mouse model assessed as fiber volley amplitude in CA3 region of hippocampus at 2 mg/kg, ip administered thrice a week for 4 weeks followed by stimulation with 1 to 10 uA EPSP by fluorescence microscopy based electrophysiology method (reference value: 0.719 +/- 0.175 mV/ms); format: functional
Outline: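 Hippocampal slices from male APP/PS1 mice given 2 mg/kg i.p. in saline (or saline alone), three times per week for 4 weeks. Input–output curves were built from evoked fEPSP slopes and fiber volley amplitudes, with values taken at the maximum current intensity. Mean ± SEM of 9 slices from 3 mice per group; two-way ANOVA with Bonferroni post hoc.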

Mus musculus [10] = assay: Antialzheimer activity in 11 months old APP/PS1 double mutant-transgenic mouse model assessed as amyloid beta42 levels in hippocampus at 2 mg/kg, ip administered thrice a week for 4 weeks by ELISA (Rvb= 69.0 +/- 4.54 pg/ml); format: functional
Outline: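 Male APP/PS1 mice received 2 mg/kg i.p. in saline (or vehicle), three times weekly for 4 weeks. After the behavioral tests, hippocampus was collected and Aβ40 and Aβ42 were measured with a specific ELISA kit. Mean ± SEM, n = 7 mice per group; one-way ANOVA with Bonferroni post hoc.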

Cholinesterase = Cholinesterase (Homo sapiens, UniProt P06276); assay: Inhibition of human serum BChE using butyrylthiocholineiodide as substrate preincubated for 20 mins followed by substrate addition by Ellman's method; format: cell-free
Outline: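 Enzyme was 0.02 U/mL human recombinant AChE or human serum BChE. Non-enzymatic hydrolysis was corrected. IC50 came from a % inhibition vs log[I] regression. Selectivity = IC50 hBChE/IC50 hAChE. Mean ± SEM of ≥2 experiments, each in duplicate/triplicate.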

Mus musculus [11] = assay: Cognitive enhancing effect in 6 months young APP/PS1 double mutant-transgenic mouse model assessed as increase in preference index for object at 2 mg/kg, ip administered thrice a week for 4 weeks by novel object recognition test; format: functional, organism-based; outline: as §1
Mus musculus [12] = assay: Cognitive enhancing effect in 11 months old APP/PS1 double mutant-transgenic mouse model assessed as effect on time spent on moving along the field at 2 mg/kg, ip administered thrice a week for 4 weeks by LOF test; format: functional, organism-based; outline: as §2
Mus musculus [13] = assay: Neuroprotective activity in 11 months old APP/PS1 double mutant-transgenic mouse model assessed as decrease in 4-hydroxy-2-nonenal levels in hippocampus at 2 mg/kg, ip administered thrice a week for 4 weeks by Hoechst staining based immunofluorescence analysis; format: functional, organism-based
Outline: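 Hippocampal 4-hydroxy-2-nonenal was assessed by immunofluorescence with Hoechst counterstain in male APP/PS1 mice given 2 mg/kg i.p. in saline (or vehicle), three times weekly for 4 weeks. Mean ± SEM, n = 4 mice per group; one-way ANOVA with Bonferroni post hoc.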

[14] = Drug concentration in wild type C57BL6 mouse brain at 2 mg/kg, ip thrice a week for 2 weeks observed after 4 hrs post last dose by HPLC/MS/MS analysis; settings: brain
Mus musculus [15] = assay: Cognitive enhancing effect in 11 months old APP/PS1 double mutant-transgenic mouse model assessed as increase in preference index for object at 2 mg/kg, ip administered thrice a week for 4 weeks by novel object localization test; format: functional, organism-based; outline: as §1
[16] = molecular target: Acetylcholinesterase (Electrophorus electricus) (UniProt O42275); assay: Displacement of propidium iodide from PAS-region of electric eel AChE assessed as decrease in fluorescence intensity by spectrofluorimetric analysis
Outline: (§3)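 Back-titration fluorescence assay using electric eel AChE (type VI-S). Inhibitor was added in successive aliquots from a MeOH stock. Emission was read at 602 nm with excitation at 535 nm, after subtracting blanks. […] Three independent experiments.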

[17] = molecular target: Acetylcholinesterase (Electrophorus electricus) (UniProt O42275); assay: Displacement of propidium iodide from PAS-region of electric eel AChE assessed as decrease in fluorescence intensity at 4 to 64 uM by spectrofluorimetric analysis relative to control; parameters: scale not given: the % may be the effect or the level left; settings: dose 4-64 µM; outline: as §3
Acetylcholinesterase = Acetylcholinesterase (Homo sapiens, UniProt P22303); assay: Mixed-type inhibition of recombinant human AChE assessed as inhibition constant using acetylthiocholine iodide as substrate by Cornish-Bowden plot analysis
Outline: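 Kinetics on human recombinant AChE with acetylthiocholine at 0.113–0.566 mM and inhibitor at 0.17–1.36 nM. Lineweaver–Burk plots were fitted by weighted least squares. Ki was taken as the negative x-intercept of a replot of slopes vs [I]. K'i came from a plot of apparent 1/vmax vs [I]. Two independent experiments, each in triplicate.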

Beta-secretase 1 (Homo sapiens), sequence (P56817 whole entry): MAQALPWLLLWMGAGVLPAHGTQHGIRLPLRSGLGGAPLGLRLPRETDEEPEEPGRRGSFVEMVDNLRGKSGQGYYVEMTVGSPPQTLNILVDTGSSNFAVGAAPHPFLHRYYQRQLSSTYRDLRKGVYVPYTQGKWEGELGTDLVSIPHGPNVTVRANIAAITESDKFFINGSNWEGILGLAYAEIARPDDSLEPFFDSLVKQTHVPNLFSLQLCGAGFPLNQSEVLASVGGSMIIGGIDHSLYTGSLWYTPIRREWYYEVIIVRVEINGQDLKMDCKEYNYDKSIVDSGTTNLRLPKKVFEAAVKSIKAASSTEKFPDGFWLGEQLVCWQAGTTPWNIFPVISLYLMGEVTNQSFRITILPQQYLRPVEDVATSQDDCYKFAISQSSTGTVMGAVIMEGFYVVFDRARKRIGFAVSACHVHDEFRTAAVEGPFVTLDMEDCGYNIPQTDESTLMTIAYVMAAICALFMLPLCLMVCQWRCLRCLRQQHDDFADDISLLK
Acetylcholinesterase (Electrophorus electricus), sequence (O42275 24-633 limits assumed): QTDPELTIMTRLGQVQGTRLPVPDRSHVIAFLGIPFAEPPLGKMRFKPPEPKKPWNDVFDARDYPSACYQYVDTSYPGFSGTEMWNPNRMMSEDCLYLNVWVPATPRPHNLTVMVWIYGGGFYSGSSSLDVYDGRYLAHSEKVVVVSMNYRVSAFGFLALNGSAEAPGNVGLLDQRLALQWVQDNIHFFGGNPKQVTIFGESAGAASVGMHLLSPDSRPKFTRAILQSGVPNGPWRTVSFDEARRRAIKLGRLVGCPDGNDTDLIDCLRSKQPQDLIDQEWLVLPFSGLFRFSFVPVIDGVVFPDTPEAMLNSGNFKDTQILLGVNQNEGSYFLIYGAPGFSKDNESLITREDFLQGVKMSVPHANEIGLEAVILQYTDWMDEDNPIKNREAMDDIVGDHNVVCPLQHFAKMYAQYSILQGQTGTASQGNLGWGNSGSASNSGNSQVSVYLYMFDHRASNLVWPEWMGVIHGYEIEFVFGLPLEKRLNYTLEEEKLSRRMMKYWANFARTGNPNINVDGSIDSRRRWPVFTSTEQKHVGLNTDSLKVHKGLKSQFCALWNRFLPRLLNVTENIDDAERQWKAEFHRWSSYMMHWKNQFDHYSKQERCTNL
Cholinesterase, sequence (P06276 whole entry): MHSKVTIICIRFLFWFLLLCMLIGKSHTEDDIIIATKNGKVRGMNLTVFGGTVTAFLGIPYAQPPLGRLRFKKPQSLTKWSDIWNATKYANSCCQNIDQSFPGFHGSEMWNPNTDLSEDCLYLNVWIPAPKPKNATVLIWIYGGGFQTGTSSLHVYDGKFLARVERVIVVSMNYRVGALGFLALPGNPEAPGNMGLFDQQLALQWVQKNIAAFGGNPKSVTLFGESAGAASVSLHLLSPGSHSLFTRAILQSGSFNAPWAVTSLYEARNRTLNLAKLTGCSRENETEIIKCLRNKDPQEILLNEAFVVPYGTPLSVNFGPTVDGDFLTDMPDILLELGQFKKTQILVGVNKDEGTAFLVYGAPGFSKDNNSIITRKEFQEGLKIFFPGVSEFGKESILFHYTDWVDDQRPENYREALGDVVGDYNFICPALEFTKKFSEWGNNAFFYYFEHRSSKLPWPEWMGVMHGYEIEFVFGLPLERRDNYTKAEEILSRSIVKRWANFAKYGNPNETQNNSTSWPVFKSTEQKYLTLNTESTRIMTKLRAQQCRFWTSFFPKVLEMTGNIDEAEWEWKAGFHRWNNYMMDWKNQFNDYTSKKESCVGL
Acetylcholinesterase, sequence (P22303 whole entry): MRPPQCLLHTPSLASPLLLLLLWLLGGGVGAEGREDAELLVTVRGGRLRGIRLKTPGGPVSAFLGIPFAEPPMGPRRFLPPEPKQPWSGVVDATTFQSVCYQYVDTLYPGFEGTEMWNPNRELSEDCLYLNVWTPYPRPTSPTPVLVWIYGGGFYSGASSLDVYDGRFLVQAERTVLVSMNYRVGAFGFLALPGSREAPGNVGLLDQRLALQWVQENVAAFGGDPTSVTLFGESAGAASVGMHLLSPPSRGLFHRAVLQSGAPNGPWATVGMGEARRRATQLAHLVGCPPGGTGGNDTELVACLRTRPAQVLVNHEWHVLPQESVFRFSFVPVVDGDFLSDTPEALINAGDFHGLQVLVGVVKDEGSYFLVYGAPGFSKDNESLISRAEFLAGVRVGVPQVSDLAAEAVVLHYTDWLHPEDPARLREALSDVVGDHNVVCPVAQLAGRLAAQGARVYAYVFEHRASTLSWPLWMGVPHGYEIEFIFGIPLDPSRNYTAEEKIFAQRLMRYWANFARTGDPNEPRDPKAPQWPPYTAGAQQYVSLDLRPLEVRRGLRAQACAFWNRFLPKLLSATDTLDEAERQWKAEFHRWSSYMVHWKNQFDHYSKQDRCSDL

Row | SMILES | Drug uptake [1] | Activity (Mus musculus [2]) | Ratio IC50 [3] | inhibition [4] | Activity (Mus musculus [5]) | Drug uptake [6] | concentration at 336 h [7] | Ratio (Mus musculus [8]) | Activity (Mus musculus [9]) | Activity (Mus musculus [10]) | pIC50 (Cholinesterase) | Activity (Mus musculus [11]) | Activity (Mus musculus [12]) | Activity (Mus musculus [13]) | concentration at 336 h [14] | Activity (Mus musculus [15]) | Activity [16] | Activity [17] | pKi (Acetylcholinesterase)
1 | COc1cc(CNC(=O)Cc2cn(CCCCC3=CC4Cc5nc6cc(Cl)ccc6c(N)c5C(C3)C4)nn2)ccc1O (configuration not stated) | Active | inactive | 6.9 | inactive | inactive | Active | 35600 ng/mL | 3.42 | 0.738 mV/ms | 62.6 pg/mL | 8.14 | inactive | inactive | Active | 18900 ng/g | Active | – | – | –
2 | COc1cc(CNC(=O)CCCCCCNc2c3c(nc4cc(Cl)ccc24)CC2C=C(C)CC3C2)ccc1O (configuration not stated) | Active | inactive | 39.7 | 7.4% | inactive | Active | < 3000 ng/mL | – | 0.399 mV/ms | – | 7.51 | inactive | inactive | Active | 1580 ng/g | – | Dose-dependent effect | 23% | 9.17
